Here are results for 37 sequences from the array DNA melting data of Ke et al. (doi:10.1101/2024.01.08.574731).

The nature of data set [1]: folding enthalpy; higher = less favourable; fluorescence melt of hairpins on a sequencing array, two-state fit. To be noted: sodium 0.088 M. The procedure, abridged: (§1)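 On a sequenced MiSeq flow cell, library hairpins with annealed Cy3 and quencher oligos were imaged for Cy3 fluorescence in 2.5 °C steps up to 60 °C, in 50 mM Na-HEPES pH 8.0, 25 mM NaCl. Normalisation used pre-quench Cy3 and control constructs. Bootstrapped two-state fits gave melting temperature and folding enthalpy, combined by inverse variance across four replicates and with fitted temperatures raised by 9.35 °C to match UV melts.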

A short description of data set [2]: melting temperature; fluorescence melt of hairpins on a sequencing array, two-state fit, raised by 9.35 °C to match UV melts. To be noted: sodium 0.088 M. A digest of the protocol:
as §1

Turning to GGTCCGCGAAAGCGACC (((.(((....)))))), in data set [1], the folding enthalpy is -16.8 kcal/mol. The Tm in data set [2] was determined as 62.4 °C.
As to GATCACGTGGTGATC ((((((...)))))), the folding enthalpy in data set [1] was -46.3 kcal/mol. In data set [2], the Tm amounted to 56.5 °C.
For GCAAACCGAAAGGTTGC (((.(((....)))))), the folding enthalpy in data set [1] was -29.1 kcal/mol. Also, the Tm in data set [2] is 57.2 °C.
Turning to GCACCAGGAAACCGGTAC (.(((.(....).))).), the folding enthalpy in data set [1] was -8.98 kcal/mol. The Tm in data set [2] came to 22.2 °C.
The matching figures for GGTGACCGAAAGGTACC (((.(((....)))))): -21.8 kcal/mol and 49 °C.
Take GGAATCGCGAAAGCGTCC (((..(((....)))))): the folding enthalpy in data set [1] was -8.44 kcal/mol. Moreover, in data set [2], the Tm amounted to 29.2 °C.
In the case of GACGCACGAAAGTGGTC (((.(((....)))))), in data set [1], the folding enthalpy is -16.9 kcal/mol. Moreover, in data set [2], the Tm amounted to 51.7 °C.
The matching figures for GCGGAAAACCGC ((((....)))): -16.3 kcal/mol and 49.8 °C.
Take GCTAGTCCGAAAGGAAGC (((..(((....)))))): in data set [1], the folding enthalpy is -16.1 kcal/mol. Besides, in data set [2], the Tm was 30 °C.
GATCCAAATATGGATC ((((((....)))))): the folding enthalpy in data set [1] was -34.1 kcal/mol. For the same sequence, the Tm in data set [2] was determined as 49.4 °C.
For GATCGTGTCAACGATC ((((((....)))))), in data set [1], the folding enthalpy is -39 kcal/mol. Further, the Tm in data set [2] stood at 67.6 °C.
GAAGACGAAAGTCTGTTC ((((((....)))..))): in data set [1], the folding enthalpy is -13.7 kcal/mol. Besides, the Tm in data set [2] amounted to 40 °C.
For the sequence GGCTCCGAAAGGACCGCC ((((((....)))..))), the folding enthalpy in data set [1] is -19.8 kcal/mol. Besides, the Tm in data set [2] was 53.3 °C.
As to GGCGACGAAAGTCAGGCC ((((((....)))..))), in data set [1], the folding enthalpy is -31.3 kcal/mol. For the same sequence, in data set [2], the Tm worked out at 55.5 °C.
The corresponding values for GCGTGCGAAAGCAAACGC ((((((....)))..))) are -29.6 kcal/mol and 60.2 °C.
The corresponding values for GAGAGCGAAAGCTCACTC ((((((....)))..))) are -12 kcal/mol and 55.5 °C.
For GAATGGGGAAACCCATCC (.(((((....))))).), the folding enthalpy in data set [1] is -12.7 kcal/mol. Also, the Tm in data set [2] was 36.5 °C.
Regarding GTTGACGAAAGTCCGAAC ((((((....)))..))), the folding enthalpy in data set [1] is -10.6 kcal/mol. For the same sequence, the Tm in data set [2] was determined as 29 °C.
GACCTTGGAAACAAAGTC (((.(((....))).))): in data set [1], the folding enthalpy is -20.3 kcal/mol. The Tm in data set [2] was found to be 26 °C.
The corresponding values for GTCTGAGCGAAAGCTGAC (((..(((....)))))) are -17.6 kcal/mol and 41.2 °C.
GATCTTTCATAAGATC ((((((....)))))): the folding enthalpy in data set [1] is -31.4 kcal/mol. In addition, the Tm in data set [2] turned out to be 44.8 °C.
Regarding GATCATCCTCATGATC ((((((....)))))), in data set [1], the folding enthalpy is -33.4 kcal/mol. The Tm in data set [2] amounted to 45.7 °C.
On to GCGGGAACCCGC ((((....)))), for which the folding enthalpy in data set [1] is -26 kcal/mol. Also, in data set [2], the Tm turned out to be 67.8 °C.
The matching figures for GCTTAGCGAAAGCCAGGC ((.(.((....)).).)): -12.6 kcal/mol and 34.5 °C.
For GAGAGCGAAAGCTGACTC ((((((....)))..))), the folding enthalpy in data set [1] was -13.3 kcal/mol. Further, in data set [2], the Tm was 32.3 °C.
Turning to GATCCGGTCCCGGATC ((((((....)))))), the folding enthalpy in data set [1] is -35.4 kcal/mol. In addition, the Tm in data set [2] is 65.3 °C.
Turning to GATCTTAATAAGATC ((((((...)))))), the folding enthalpy in data set [1] is -24.4 kcal/mol. For the same sequence, in data set [2], the Tm was found to be 39.8 °C.
In the case of GTCCCCGAAAGGGAAGAC ((((((....)))..))), the folding enthalpy in data set [1] is -13.5 kcal/mol. Also, the Tm in data set [2] came out at 44.5 °C.
On to GATCTCGAAGAGATC ((((((...)))))), for which the folding enthalpy in data set [1] is -34.2 kcal/mol. In addition, the Tm in data set [2] was 68.5 °C.
As for GACTACGAAAGTACGTC ((((((....))).))), the folding enthalpy in data set [1] is -25.7 kcal/mol. Further, the Tm in data set [2] turned out to be 43.3 °C.
As to GGACTAGCGAAAGCTTCC (((..(((....)))))), in data set [1], the folding enthalpy was -10.7 kcal/mol. Moreover, in data set [2], the Tm was determined as 27.5 °C.
Consider GATCCAGATCTGGATC ((((((....)))))), for which the folding enthalpy in data set [1] is -48 kcal/mol. Also, in data set [2], the Tm amounted to 54.3 °C.
For the sequence GGTGCCGAAAGGCTACC ((((((....))).))), the folding enthalpy in data set [1] is -17.2 kcal/mol. The Tm in data set [2] came out at 57.8 °C.
Regarding GATGACGGAAACGCCATC ((((.((....)).)))), the folding enthalpy in data set [1] was -32.3 kcal/mol. Moreover, the Tm in data set [2] came out at 48.3 °C.
For the sequence GGTGGTACGAAAGTAACC (((..(((....)))))), in data set [1], the folding enthalpy is -19 kcal/mol. In addition, the Tm in data set [2] came to 43.8 °C.
In the case of GCAACTGGAAACAGTCGC ((.((((....)))).)), the folding enthalpy in data set [1] was -33 kcal/mol. For the same sequence, the Tm in data set [2] was found to be 45.9 °C.
In the case of GTTGCCGGAAACGGTAAC (((.(((....))).))), the folding enthalpy in data set [1] is -33.3 kcal/mol. The Tm in data set [2] worked out at 54.4 °C.
